Data as given in ChEMBL document CHEMBL4145582, “Cytotoxic and Antibacterial Eremophilane Sesquiterpenes from the Marine-Derived Fungus Cochliobolus lunatus SCSIO41401” (J Nat Prod, 2018).
Converted amounts (≈) assume the structure as drawn.

Columns and labels:
HepG2 = assay: Cytotoxicity against human HepG2 cells after 6 days by MTT assay; type: functional, cell-based; settings: HepG2, 144 h
Summary of the method: (§1)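 HepG-2 and SGC7901 cells; growth inhibition read by MTT method, with 5-fluorouracil as positive control.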

SGC-7901 = assay: Cytotoxicity against human SGC7901 cells after 6 days by MTT assay; type: functional, cell-based; settings: SGC-7901, 144 h; summary of the method: as §1
Pasteurella multocida = assay: Antimicrobial activity against Pasteurella multocida subsp. multocida ATCC 43137 after 24 hrs by serial dilution method; type: functional; settings: ATCC 43137, 24 h
Summary of the method: (§2)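 Serial broth dilution in 96-well microtiter plates. Compounds and controls are dissolved in DMSO as stock. Bacteria are grown overnight at 37 °C, then diluted to 10^6 cfu/mL. E. coli and S. aureus are grown in Luria–Bertani broth. P. multocida and E. rhusiopathiae are grown in trypticase soy broth with 10% calf serum. Plates are incubated at 37 °C for 24 h and read at 630 nm.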

[1] = system: Erysipelothrix rhusiopathiae; assay: Antimicrobial activity against Erysipelothrix rhusiopathiae ATCC 19414 after 24 hrs by serial dilution method; type: functional; settings: ATCC 19414, 24 h; summary of the method: as §2
Staphylococcus aureus = assay: Antimicrobial activity against Staphylococcus aureus subsp. aureus Rosenbach ATCC 25923 after 24 hrs by serial dilution method; type: functional; settings: Rosenbach ATCC 25923, 24 h; summary of the method: as §2
786-0 = assay: Cytotoxicity against human 786-O cells after 72 hrs by CCK8 assay; type: functional, cell-based; settings: 786-0, 72 h
Summary of the method: (§3)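 Renal cancer lines ACHN, 786-O and OS-RC-2; cell viability read by CCK-8 assay, with sorafenib as positive control.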

OS-RC-2 = assay: Cytotoxicity against human OS-RC2 cells after 72 hrs by CCK8 assay; type: functional, cell-based; settings: OS-RC-2, 72 h; summary of the method: as §3
Escherichia coli = assay: Antimicrobial activity against Escherichia coli ATCC 25922 after 24 hrs by serial dilution method; type: functional; settings: ATCC 25922, 24 h; summary of the method: as §2
ACHN = assay: Cytotoxicity against human ACHN cells after 72 hrs by CCK8 assay; type: functional, cell-based; summary of the method: as §3

SMILES	IC50 (HepG2) [µM]	IC50 (SGC-7901) [µM]	MIC (Pasteurella multocida) [µg/mL]	MIC [1] [µg/mL]	MIC (Staphylococcus aureus) [µg/mL]	IC50 (786-0) [nM]	IC50 (OS-RC-2) [µM]	MIC (Escherichia coli) [µg/mL]	IC50 (ACHN) [µM]
O=c1[nH]cc(F)c(=O)[nH]1 [FLUOROURACIL]	12	12							
CC1(C)S[C@@H]2[C@H](NC(=O)Cc3ccccc3)C(=O)N2[C@H]1C(=O)O [PENICILLIN G]			13 (≈ 38.9 µM)	13 (≈ 38.9 µM)	13 (≈ 38.9 µM)				
C=C(C=O)[C@]1(O)C[C@@]2(C)C(=CC1=O)C=C[C@H](OC(=O)/C=C/C(C)=C/[C@@H](C)CC)[C@@H]2C	1.4	1.4	13 (≈ 31.5 µM)	13 (≈ 31.5 µM)	1.5 (≈ 3.64 µM)	2500	3.7	> 100	4.3
